Experimental data published in ChEMBL document CHEMBL1146073, “A pyridazine series of alpha2/alpha3 subtype selective GABA A agonists for the treatment of anxiety” (J Med Chem, 2006).

How the values were obtained:
[1] = Stability in human assessed as liver microsomal turnover; assay type: ADME, Microsome; conditions: liver microsomes, read-out: Stability
In short: (§1)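 Test compound at 1 µM, with diazepam as control, incubated 0.25 h with pooled liver microsomes at 0.5 mg/mL protein. Compound remaining quantified by LC/MS/MS. Turnover is the mean of three determinations.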

[2] = biological target: T1, GABA-A receptor; alpha-5/beta-3/gamma-2 (Homo sapiens, UniProt P18507+P28472+P31644); test: Displacement of [3H]Ro-151788 from recombinant human GABA-Aalpha5 receptor plus beta3gamma2; assay type: protein-complex assay
T1 sequence (P18507 whole entry): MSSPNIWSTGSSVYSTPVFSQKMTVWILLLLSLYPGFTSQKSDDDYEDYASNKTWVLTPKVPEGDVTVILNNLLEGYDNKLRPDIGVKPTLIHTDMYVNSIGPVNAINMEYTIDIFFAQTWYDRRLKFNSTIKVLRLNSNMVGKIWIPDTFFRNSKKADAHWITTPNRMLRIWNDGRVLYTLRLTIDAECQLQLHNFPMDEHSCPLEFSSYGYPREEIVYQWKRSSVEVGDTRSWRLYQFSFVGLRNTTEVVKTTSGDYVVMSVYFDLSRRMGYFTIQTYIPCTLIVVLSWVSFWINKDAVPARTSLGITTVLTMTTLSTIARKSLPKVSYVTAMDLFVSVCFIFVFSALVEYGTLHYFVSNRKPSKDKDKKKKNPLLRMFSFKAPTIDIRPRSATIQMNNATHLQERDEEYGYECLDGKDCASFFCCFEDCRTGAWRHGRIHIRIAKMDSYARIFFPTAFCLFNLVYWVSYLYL
T1 sequence (P28472 whole entry): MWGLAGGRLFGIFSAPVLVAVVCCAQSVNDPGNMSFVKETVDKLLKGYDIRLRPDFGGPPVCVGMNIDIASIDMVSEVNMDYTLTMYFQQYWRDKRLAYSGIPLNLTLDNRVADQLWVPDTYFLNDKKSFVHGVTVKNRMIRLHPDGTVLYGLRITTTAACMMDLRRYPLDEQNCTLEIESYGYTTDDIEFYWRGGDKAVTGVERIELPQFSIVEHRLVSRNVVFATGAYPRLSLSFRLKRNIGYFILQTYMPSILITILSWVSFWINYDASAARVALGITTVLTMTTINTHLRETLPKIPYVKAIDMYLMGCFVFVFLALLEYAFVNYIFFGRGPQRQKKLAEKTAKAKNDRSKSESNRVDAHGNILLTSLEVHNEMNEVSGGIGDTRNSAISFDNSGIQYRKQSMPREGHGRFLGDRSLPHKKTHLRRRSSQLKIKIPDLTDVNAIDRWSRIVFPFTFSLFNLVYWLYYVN
T1 sequence (P31644 whole entry): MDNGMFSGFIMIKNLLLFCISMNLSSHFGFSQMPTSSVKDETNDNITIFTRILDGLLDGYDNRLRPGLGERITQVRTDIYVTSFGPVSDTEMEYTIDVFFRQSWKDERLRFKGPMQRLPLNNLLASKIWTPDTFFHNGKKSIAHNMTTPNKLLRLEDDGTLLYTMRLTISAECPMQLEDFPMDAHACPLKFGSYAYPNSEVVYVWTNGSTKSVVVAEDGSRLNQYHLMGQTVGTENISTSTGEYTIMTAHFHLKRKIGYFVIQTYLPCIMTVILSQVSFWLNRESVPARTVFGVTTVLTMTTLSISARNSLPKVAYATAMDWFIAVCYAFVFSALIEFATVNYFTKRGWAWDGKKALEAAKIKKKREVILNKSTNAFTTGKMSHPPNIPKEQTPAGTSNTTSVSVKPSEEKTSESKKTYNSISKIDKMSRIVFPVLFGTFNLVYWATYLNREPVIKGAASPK
In short: (§2)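 Benzodiazepine-site binding on stably transfected αxβ3γ2 receptors (x = 1, 2, 3 or 5). Inhibition curves run with [3H]Ro15-1788 at roughly twice its Kd. Ki derived by Cheng-Prusoff equation. Mean of three to six determinations.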

[3] = biological target: GABA-A receptor; anion channel (Rattus norvegicus) (UniProt O09028+P15431+P18506+P18508+P19969+P20236+P23574+P23576+P28471+P28473+P30191+P62813+P63079+P63138+Q91ZM7+Q9ES14); test: Receptor occupancy in vivo by displacement of [3H]Ro 15-1788 binding from GABA-A receptor in rat, po; assay type: functional, organism-based
In short: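 Rat in vivo occupancy measured by [3H]Ro 15-1788 binding after oral dosing. Rats taken as a subgroup after the plus-maze trial, i.e. 30 min post-dose or later. ED50 derived from dose-dependent occupancy. Mean ± SEM, n = 5-10/group.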

[4] = biological target: T2, GABA-A receptor; alpha-1/beta-3/gamma-2 (Homo sapiens, UniProt P14867+P18507+P28472); test: Displacement of [3H]Ro-151788 from recombinant human GABA-Aalpha1 receptor plus beta3gamma2; assay type: protein-complex assay; in short: as §2
T2 sequence (P14867 whole entry): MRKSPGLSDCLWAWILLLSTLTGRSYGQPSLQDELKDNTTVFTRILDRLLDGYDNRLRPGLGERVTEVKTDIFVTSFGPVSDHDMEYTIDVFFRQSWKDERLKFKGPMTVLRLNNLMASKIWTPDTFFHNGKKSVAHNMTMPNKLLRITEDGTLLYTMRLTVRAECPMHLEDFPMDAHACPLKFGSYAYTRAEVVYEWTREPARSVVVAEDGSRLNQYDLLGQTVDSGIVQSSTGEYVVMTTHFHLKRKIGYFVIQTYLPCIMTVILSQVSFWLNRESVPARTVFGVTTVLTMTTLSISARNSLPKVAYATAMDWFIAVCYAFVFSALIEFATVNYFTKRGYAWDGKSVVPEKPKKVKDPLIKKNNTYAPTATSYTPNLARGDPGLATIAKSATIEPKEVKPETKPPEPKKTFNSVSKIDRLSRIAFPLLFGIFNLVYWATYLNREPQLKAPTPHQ
T2 sequence (P18507 whole entry): T1 sequence (P18507 whole entry)
T2 sequence (P28472 whole entry): T1 sequence (P28472 whole entry)

[5] = biological target: T3, GABA-A receptor; alpha-3/beta-3/gamma-2 (Homo sapiens, UniProt P18507+P28472+P34903); test: Displacement of [3H]Ro-151788 from recombinant human GABA-Aalpha3 receptor plus beta3gamma2; assay type: protein-complex assay; in short: as §2
T3 sequence (P18507 whole entry): T1 sequence (P18507 whole entry)
T3 sequence (P28472 whole entry): T1 sequence (P28472 whole entry)
T3 sequence (P34903 whole entry): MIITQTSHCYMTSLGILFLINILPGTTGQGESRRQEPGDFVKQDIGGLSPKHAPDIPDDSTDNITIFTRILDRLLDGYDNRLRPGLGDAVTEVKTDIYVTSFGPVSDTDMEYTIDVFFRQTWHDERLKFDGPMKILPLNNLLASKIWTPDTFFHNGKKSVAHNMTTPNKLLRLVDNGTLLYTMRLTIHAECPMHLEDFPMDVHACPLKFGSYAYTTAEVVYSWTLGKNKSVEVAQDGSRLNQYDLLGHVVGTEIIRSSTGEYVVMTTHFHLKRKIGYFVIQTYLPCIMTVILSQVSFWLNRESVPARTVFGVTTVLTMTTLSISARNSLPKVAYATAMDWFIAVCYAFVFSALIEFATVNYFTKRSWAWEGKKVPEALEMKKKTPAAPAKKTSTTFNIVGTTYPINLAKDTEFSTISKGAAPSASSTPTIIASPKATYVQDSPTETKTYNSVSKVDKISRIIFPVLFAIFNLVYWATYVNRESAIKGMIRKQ

[6] = biological target: T4, GABA-A receptor; alpha-5/beta-3/gamma-2 (Homo sapiens) (UniProt P18507+P28472+P31644); test: Efficacy against recombinant human GABA-Aalpha5 plus beta-3-gamma-2 expressed in L(tk-) cells by whole cell patch clamp method relative to chlordiazepoxide; assay type: functional, cell-based
In short: (§3)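 Whole-cell patch clamp on αxβ3γ2 receptors stably expressed in L(tk-) cells, measuring the effect on current evoked by an EC20-equivalent of GABA. Reported relative to full agonist chlordiazepoxide (=1.0), or as direct percent modulation of the EC20 control, with inverse agonism given as percent. Mean of at least four independent experiments.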

[7] = Stability in rat assessed as liver microsomal turnover; assay type: ADME, Microsome; conditions: liver microsomes, read-out: Stability; in short: as §1
[8] = biological target: T5, GABA-A receptor; alpha-1/beta-3/gamma-2 (Homo sapiens) (UniProt P14867+P18507+P28472); test: Efficacy against recombinant human GABA-Aalpha1 plus beta-3-gamma-2 expressed in L(tk-) cells by whole cell patch clamp method; assay type: functional, cell-based; in short: as §3
[9] = biological target: GABA-A receptor; alpha-3/beta-3/gamma-2 (Homo sapiens) (UniProt P18507+P28472+P34903); test: Efficacy against recombinant human GABA-Aalpha3 plus beta-3-gamma-2 expressed in L(tk-) cells by whole cell patch clamp method relative to chlordiazepoxide; assay type: functional, cell-based; in short: as §3
[10] = Stability in dog assessed as liver microsomal turnover; assay type: ADME, Canis lupus familiaris; conditions: liver microsomes, read-out: Stability; in short: as §1
[11] = biological target: T5, GABA-A receptor; alpha-1/beta-3/gamma-2 (Homo sapiens); test: Efficacy against recombinant human GABA-Aalpha1 plus beta-3-gamma-2 expressed in L(tk-) cells by whole cell patch clamp method relative to chlordiazepoxide; assay type: functional, cell-based; in short: as §3
[12] = Oral bioavailability in rat; assay type: ADME, organism-based; conditions: in vivo
In short: (§4)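 Pharmacokinetics from six animals per species: three dosed iv and three dosed po.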

[13] = biological target: T4, GABA-A receptor; alpha-5/beta-3/gamma-2 (Homo sapiens); test: Efficacy against recombinant human GABA-Aalpha5 plus beta-3-gamma-2 expressed in L(tk-) cells by whole cell patch clamp method; assay type: functional, cell-based; in short: as §3
[14] = biological target: GABA-A receptor; alpha-2/beta-3/gamma-2 (Homo sapiens) (UniProt P18507+P28472+P47869); test: Efficacy against recombinant human GABA-Aalpha2 plus beta-3-gamma-2 expressed in L(tk-) cells by whole cell patch clamp method relative to chlordiazepoxide; assay type: functional, cell-based; in short: as §3
[15] = Plasma clearance in rat; assay type: ADME, organism-based; in short: as §4
[16] = Half life in rat; assay type: ADME, organism-based; conditions: in vivo; in short: as §4

SMILES | metabolised [1] [%] | Ki [2] [nM] | Activity [3] [mg/kg] | Ki [4] [nM] | Ki [5] [nM] | Efficacy [6] | metabolised [7] [%] | Efficacy [8] [%] | Efficacy [9] | metabolised [10] [%] | Occ50 [3] [mg/kg] | Efficacy [11] | bioavailability [12] [%] | Efficacy [13] [%] | Efficacy [14] | clearance [15] [mL/min/kg] | half-life [16] [h]
Fc1cnc(-c2cc(-c3cnnc(-c4ncccc4F)c3)ccc2F)c(F)c1 | < 5 | 3.2 | < 0.2 | 0.4 | 1.7 | 0.14 | < 5 | -26 | 0.17 | – | – | – | – | – | – | – | –
Fc1ccc(-c2cnnc(-c3ncccc3F)c2)cc1-c1ncccc1F | 5 | 2.4 | 0.5 | 0.5 | 1.4 | – | 3 | -30 | 0.4 | 2 | – | – | – | – | – | – | –
Fc1ccc(-c2cc(-c3ccc(F)c(-c4ncc(F)cc4F)c3)cnn2)c(F)c1 | < 5 | 1.4 | – | – | 3.1 | – | 13 | – | 0.42 | 18 | 4.6 | 0.07 | – | – | – | – | –
Fc1ccc(-c2cnnc(-c3c(F)cncc3F)c2)cc1-c1ncccc1F | 9 | 3 | – | 0.8 | 3.2 | – | 9 | -7 | 0.39 | 9 | < 0.2 | – | – | – | – | – | –
Fc1ccccc1-c1cc(-c2ccc(F)c(-c3ncccc3F)c2)cnn1 | – | 0.5 | – | – | 0.9 | – | 11 | – | 0.31 | 34 | – | 0.11 | – | – | – | – | –
Fc1cnccc1-c1cc(-c2ccc(F)c(-c3ncccc3F)c2)cnn1 | 8 | 7.7 | – | 0.9 | 5.6 | – | 17 | -8 | 0.58 | 8 | 7.2 | – | 5 | -3 | 0.24 | 91 | 0.8
Fc1cnc(-c2cc(-c3cnnc(-c4ccccc4F)c3)ccc2F)c(F)c1 | 8 | 0.7 | – | – | 1.7 | – | 22 | -20 | 0.4 | 31 | 3 | – | 11 | -20 | 0.2 | 30 | 2.2
Fc1cnc(-c2cc(-c3cnnc(-c4ccncc4F)c3)ccc2F)c(F)c1 | < 5 | 5.6 | – | 3.5 | 8.2 | – | 23 | -7 | 0.41 | – | 15.3 | – | – | – | – | – | –
Fc1ccc(-c2cc(-c3ccc(F)c(-c4ncc(F)cc4F)c3)cnn2)cc1 | – | 3.8 | – | – | 5.6 | – | 7 | – | 0.21 | 20 | – | 0.02 | – | – | – | – | –
Fc1ccc(-c2cnnc(-c3c(F)cccc3F)c2)cc1-c1ncccc1F | 13 | 0.3 | – | 0.1 | 0.4 | – | 19 | -5 | 0.24 | 24 | – | – | – | – | – | – | –
